PMI act – activators of human PMI, primary screen, biochemical, fluorescence intensity, near-Km mannose 6-phosphate | Mannose-6-phosphate isomerase (Homo sapiens), P34949 | AID 1214, 2008 | activation factor at 20 µM | hit rate 0.005% among 190,000 | purified human PMI, coupled resazurin fluorescence, 20 min; active compounds read high; 1 = vehicle control, 0 substrate-free wells;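 active = activation factor of 2 or more at 20 µM, relative to plate controls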
Diaph act CS – compounds boosting diaphorase resazurin reduction – biochemical, uHTS, resorufin fluorescence, counter-screen for diaphorase-coupled primary assays, primary screen; Diaphorase/resazurin coupled assay, 16 min; active compounds read high; 1 = vehicle wells, 0 = NADH-free wells; activation factor at 20 µM; hit rate 0.005% among 190,000; AID 1229, 2008;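 active = diaphorase activity raised at least twofold by the compound at 20 µM; inactive = activation factor below 2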
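Material: bacterial diaphorase enzyme (C. kluyveri); amount: enzyme 0.07 U/mL final; reagent: NADH substrate 0.114 mM plus resazurin dye 0.1 mM, final; doses: single compound dose of 20 µM, 1% DMSO final; timing: 16 min enzyme reaction, ambient temperature; measured by: fluorescence of resorufin, 544 nm excitation, 590 nm emission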
FLuc inh counter – firefly luciferase enzyme inhibitors, primary screen, artefact control for luciferase-based inhibitor screens, biochemical, luminescence, ATPLite; inhibition, % at 10 µM; Luciferin 4-monooxygenase (Photinus pyralis), P08659; 10 min; hit rate 1.5% among 200,000; AID 1006, 2008;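 active = inhibition above about 50% when tested at 10 µM, limit read from the data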
Target sequence (P08659 whole entry, looked up): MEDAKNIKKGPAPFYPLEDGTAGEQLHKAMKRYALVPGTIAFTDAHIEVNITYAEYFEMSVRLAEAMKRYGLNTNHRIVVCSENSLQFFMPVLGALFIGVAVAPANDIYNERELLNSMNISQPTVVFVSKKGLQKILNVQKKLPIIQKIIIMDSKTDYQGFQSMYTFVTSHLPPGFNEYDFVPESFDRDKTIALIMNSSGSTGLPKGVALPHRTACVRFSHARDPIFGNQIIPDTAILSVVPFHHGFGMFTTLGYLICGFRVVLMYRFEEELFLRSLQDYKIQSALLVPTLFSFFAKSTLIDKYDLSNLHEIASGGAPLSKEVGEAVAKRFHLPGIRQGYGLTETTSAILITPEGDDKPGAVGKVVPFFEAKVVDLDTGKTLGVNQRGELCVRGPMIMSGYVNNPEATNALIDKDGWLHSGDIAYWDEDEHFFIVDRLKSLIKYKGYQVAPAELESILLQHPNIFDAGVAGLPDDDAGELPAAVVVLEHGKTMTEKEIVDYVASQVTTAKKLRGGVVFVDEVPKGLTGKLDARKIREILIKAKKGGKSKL
FLuc stim CS – FLuc activators, initial screening, artefact control for FLuc-dependent activation tests, biochemical, ATPlite luminescence; Luciferin 4-monooxygenase (Photinus pyralis), P08659; ATPlite luciferase biochemical, 10 min; 0 = ATP-free wells, 1 = DMSO control; activation factor at 10 µM; 200,000 tested, under 10 active;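 active = luciferase activation factor, scaled between plate controls, of at least 2 with compound at 10 µM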
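System: cell-free luciferase reagent; medium: PBS as buffer for the ATP substrate; doses: test compounds dosed from 2 mM stocks in 100% DMSO; incubation: 10 min, room temperature; measured by: luminescence from luciferase reaction; read-out: luciferase activation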
PMI act hi M6P – human PMI activators, high substrate, primary screen, biochemical, fluorescence intensity, near-saturating mannose 6-phosphate; activation factor at 20 µM; hit rate 0.34% among 190,000; Mannose-6-phosphate isomerase (Homo sapiens), P34949; coupled PMI enzyme assay, resazurin fluorescence, 20 min; active compounds read high; 1 = untreated enzyme, 0 = substrate-free blank;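 active = activation factor of 2 or more at 20 µM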
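test system = human PMI in coupled enzyme assay | medium = HEPES-buffered pH 7.4 with magnesium and detergent | also added = 1.0 mM mannose-6-phosphate substrate with 0.22 mM NADP+ | compound = 20 µM single dose | times = 20 min incubation at room temperature | measured by = resorufin fluorescence (Ex 544/Em 590 nm) from resazurin via diaphorase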
Diaph inh CS – diaphorase inhibitors and chemical oxidizers, primary screen, counter-screen for diaphorase-coupled primary assays, biochemical, uHTS, resorufin fluorescence | diaphorase resazurin-to-resorufin fluorescence, NADH, 16 min; bacterial (C. kluyveri) enzyme, not human | inhibition, % at 20 µM | hit rate 0.69% among 190,000 | AID 1217, 2008;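 active = primary screen inhibition at 20 µM above a set limit, cut at about 50% in these data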;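 also: plate controls were DMSO with full reaction for no effect and wells lacking NADH for full effect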
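controls = No-NADH positive control and DMSO neutral control | system = Clostridium kluyveri diaphorase enzyme | timing = reaction incubation of 16 min at room temperature | signal = resorufin fluorescence 544/590 nm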
* = called active by the depositor. The list is not random: actives were taken first. Their share in the collection is about 2.5%.

Cc1ccc(-c2nc(NCc3cccnc3)c3ccccc3n2)cc1 was read as PMI act 0.8, Diaph act CS 0.9, FLuc inh counter -4, FLuc stim CS 1, PMI act hi M6P 1 and Diaph inh CS 10.
For Cc1cc(C)n2nc(C(=O)Nc3ccc4c(c3)CCC4)nc2n1 the results were PMI act 1, Diaph act CS 0.9, FLuc inh counter 52*, FLuc stim CS 0.5, PMI act hi M6P 1 and Diaph inh CS 9.
COCCNC(=O)Cn1cc(/C=N/NC(=O)c2ccc(Oc3ccc(O)cc3)cc2)c2ccccc21 was read as PMI act 1, Diaph act CS 1.1, FLuc inh counter 4, FLuc stim CS 1, PMI act hi M6P 1 and Diaph inh CS -9.
`Cc1ccsc1C(=O)Nc1ccc2c(c1)OCCO2` gave PMI act 0.9, Diaph act CS 0.9, FLuc inh counter 79*, FLuc stim CS 0.2, PMI act hi M6P 1 and Diaph inh CS 7.
For COc1ccc(NC(=O)c2nc3ccccc3s2)cc1 the results were PMI act 1, Diaph act CS 1.1, FLuc inh counter 61*, FLuc stim CS 0.4, PMI act hi M6P 1.1 and Diaph inh CS -6.
`COc1ccc(N/C=C2\CCc3ccccc3C2=O)cc1` gave PMI act 0, Diaph act CS 0.1, FLuc inh counter 92*, FLuc stim CS 0.1, PMI act hi M6P 0.1 and Diaph inh CS 90*.
`c1cc2c(cc1C1=NNC(=NC3CC3)SC1)OCCO2` gave PMI act 0.8, Diaph act CS 0.9, FLuc inh counter 96*, FLuc stim CS 0, PMI act hi M6P 0.9 and Diaph inh CS 8.
For CC(=O)Nc1ccc2nc(-c3ccco3)[nH]c2c1 the results were PMI act 1.1, Diaph act CS 0.9, FLuc inh counter 34, FLuc stim CS 0.7, PMI act hi M6P 0.8 and Diaph inh CS 9.
Screening COc1ccc2c(c1OC)C(=O)N(C(C)C(=O)O)C2=O (configuration not stated) returned PMI act 1, Diaph act CS 1, FLuc inh counter -5, FLuc stim CS 1, PMI act hi M6P 1.1 and Diaph inh CS 3.
Screening O=C(Nc1ccc(NC(=O)c2ccco2)nc1)c1ccco1 returned PMI act 1, Diaph act CS 0.9, FLuc inh counter 84*, FLuc stim CS 0.2, PMI act hi M6P 1 and Diaph inh CS 11.
Screening N#Cc1c(NC(=S)NC(=O)c2ccccc2)sc2c1CCN(CCc1ccccc1)C2 returned PMI act 1.6, Diaph act CS 0.9, FLuc inh counter -8, FLuc stim CS 1.1, PMI act hi M6P 2.2* and Diaph inh CS 13.
Cc1ccc(O)c(C=Nc2ccc3[nH]ncc3c2)c1 was read as PMI act 0.5, Diaph act CS 0.4, FLuc inh counter 41, FLuc stim CS 0.6, PMI act hi M6P 0.4 and Diaph inh CS 61*.
COc1ccc(-c2nsc(SCC(=O)NCC3CCCO3)n2)cc1 (configuration not stated) was read as PMI act 1.5, Diaph act CS 0.9, FLuc inh counter 32, FLuc stim CS 0.7, PMI act hi M6P 1 and Diaph inh CS 14.
Screening N#CC1=C(N)Oc2n[nH]c(-c3cccs3)c2C1c1ccsc1 (configuration not stated) returned PMI act 0.5, Diaph act CS 0.4, FLuc inh counter -6, FLuc stim CS 1.1, PMI act hi M6P 0.6 and Diaph inh CS 60*.
For CCCc1cc(=O)[nH]c(SCC(=O)N2CCCc3ccccc32)n1 the results were PMI act 0.9, Diaph act CS 1, FLuc inh counter 72*, FLuc stim CS 0.3, PMI act hi M6P 0.9 and Diaph inh CS 2.
`CNC(=S)NC12CC3CC(CC(C3)C1)C2` gave PMI act 1, Diaph act CS 1, FLuc inh counter 3, FLuc stim CS 1, PMI act hi M6P 1 and Diaph inh CS 5.
O=S(=O)(Nc1ncccn1)c1ccc(NC(=S)NCc2cccnc2)cc1 was read as PMI act 1, Diaph act CS 1, FLuc inh counter -2, FLuc stim CS 1, PMI act hi M6P 1 and Diaph inh CS 5.
Screening Cc1ccc(-n2nc3c(n2)/C(=N/O)CC/C3=N\O)cc1 returned PMI act 0.9, Diaph act CS 0.9, FLuc inh counter 67*, FLuc stim CS 0.3, PMI act hi M6P 0.9 and Diaph inh CS 12.
Screening Cc1c(CNC(=O)C2CC2)c(-n2cccc2)n(Cc2ccccc2)c1C returned PMI act 1.2, Diaph act CS 1.2, FLuc inh counter 6, FLuc stim CS 0.9, PMI act hi M6P 1.1 and Diaph inh CS -18.
For N/C(=N\OC(=O)c1ccccc1)c1ccccn1 the results were PMI act 0.8, Diaph act CS 0.9, FLuc inh counter 96*, FLuc stim CS 0, PMI act hi M6P 0.9 and Diaph inh CS 10.
`COc1ccc(-c2nc(-c3ccccn3)no2)cc1` gave PMI act 0.8, Diaph act CS 0.9, FLuc inh counter 98*, FLuc stim CS 0, PMI act hi M6P 0.9 and Diaph inh CS 12.
O=C(NNc1nc2cc3c(cc2s1)OCCO3)c1ccc(F)cc1 was read as PMI act 1.1, Diaph act CS 0.9, FLuc inh counter -3, FLuc stim CS 1, PMI act hi M6P 1 and Diaph inh CS 14.
Screening CCc1cccc(CC)c1NC(=O)CO/N=C(\C)c1cccs1 returned PMI act 0.9, Diaph act CS 0.9, FLuc inh counter -1, FLuc stim CS 1, PMI act hi M6P 1 and Diaph inh CS 6.
CCOc1c(OC(C)=O)ccc(/C=C2\N=C(SCC)SC2=O)c1[N+](=O)[O-] was read as PMI act 0.8, Diaph act CS 0.8, FLuc inh counter -6, FLuc stim CS 1.1, PMI act hi M6P 0.8 and Diaph inh CS 18.
`O=C(N/N=C/c1ccc(-c2ccccc2[N+](=O)[O-])o1)c1cccnc1` gave PMI act 0.4, Diaph act CS 0.4, FLuc inh counter -7, FLuc stim CS 1.1, PMI act hi M6P 0.6 and Diaph inh CS 59*.
Cc1ccc(NC(=O)CCNCc2ccco2)cc1S(=O)(=O)N(C)C was read as PMI act 1, Diaph act CS 1, FLuc inh counter 79*, FLuc stim CS 0.2, PMI act hi M6P 1 and Diaph inh CS 4.
